Active and inactive are the calls of the source. The rule behind the calls is not given here.
Tests used:
SF-268 = assay: Antiproliferative activity against human SF-268 cells assessed as growth inhibition at 10 uM relative to control; type: functional; details: read-out: GI
In short: (§1)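 Single-dose screen run by the US National Cancer Institute across its 60-human tumour cell line panel. Each compound was tested at one concentration. Percent growth inhibition was recorded for each cell line.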

SK-MEL-2 = assay: Antiproliferative activity against human SK-MEL-2 cells assessed as growth inhibition at 10 uM relative to control; type: functional; details: read-out: GI; in short: as §1
UACC-257 = assay: Antiproliferative activity against human UACC-257 cells assessed as growth inhibition at 10 uM relative to control; type: functional; details: read-out: GI
In short: (§2)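 NCI 60 human tumour cell line panel screen. Compounds tested at a single dose and growth inhibition (%) determined for each line.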

HCC 2998 = assay: Antiproliferative activity against human HCC 2998 cells assessed as growth inhibition at 10 uM relative to control; type: functional; details: read-out: GI; in short: as §1
NCI-H460 = assay: Antiproliferative activity against human NCI-H460 cells assessed as growth inhibition at 10 uM relative to control; type: functional; details: read-out: GI; in short: as §1
HOP-92 = assay: Antiproliferative activity against human HOP-92 cells assessed as growth inhibition at 10 uM relative to control; type: functional; in short: as §1
HCT-15 = assay: Antiproliferative activity against human HCT-15 cells assessed as growth inhibition at 10 uM relative to control; type: functional; details: read-out: GI; in short: as §1
MCF7 = assay: Antiproliferative activity against human MCF7 cells assessed as growth inhibition at 10 uM relative to control; type: functional; details: read-out: GI; in short: as §1
Hs-578T = assay: Antiproliferative activity against human Hs-578T cells assessed as growth inhibition at 10 uM relative to control; type: functional; details: read-out: GI; in short: as §1
MDA-MB-435 = assay: Antiproliferative activity against human MDA-MB-435 cells assessed as growth inhibition at 10 uM relative to control; type: functional; details: read-out: GI; in short: as §1
HCT-116 = assay: Antiproliferative activity against human HCT-116 cells assessed as growth inhibition at 10 uM relative to control; type: functional; in short: as §1
ACHN = assay: Antiproliferative activity against human ACHN cells assessed as growth inhibition at 10 uM relative to control; type: functional; details: read-out: GI; in short: as §1
HT-29 = assay: Antiproliferative activity against human HT29 cells assessed as growth inhibition at 10 uM relative to control; type: functional; details: read-out: GI; in short: as §1
[1] = Antiproliferative activity against human CNS cancer cells; type: functional; details: CNS cell; for CC50: read-out: LC50 (the source's name)
LOX IMVI = assay: Antiproliferative activity against human LOX IMVI cells assessed as growth inhibition at 10 uM relative to control; type: functional; details: read-out: GI; in short: as §1
NCI-H226 = assay: Antiproliferative activity against human NCI-H226 cells assessed as growth inhibition at 10 uM relative to control; type: functional; details: read-out: GI; in short: as §1
OVCAR-4 = assay: Antiproliferative activity against human OVCAR-4 cells assessed as growth inhibition at 10 uM relative to control; type: functional; details: read-out: GI; in short: as §1
NCI-H322M = assay: Antiproliferative activity against human NCI-H322M cells assessed as growth inhibition at 10 uM relative to control; type: functional; details: read-out: GI; in short: as §1
RPMI-8226 = assay: Antiproliferative activity against human RPMI-8226 cells assessed as growth inhibition at 10 uM relative to control; type: functional; details: read-out: GI; in short: as §1
SNB-19 = assay: Antiproliferative activity against human SNB-19 cells assessed as growth inhibition at 10 uM relative to control; type: functional; details: read-out: GI; in short: as §2
HEK293 [2] = assay: Cytotoxicity against human HEK293 cells at 10^-6 M incubated for 24 hrs by MTT assay relative to control; type: cell-based; details: hek293, 24 h, 1 µM
In short: (§3)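 HEK293 cells grown in low-glucose DMEM with 10% FBS, glutamine, penicillin/streptomycin at 37 °C, 5% CO2. Cells exposed to compound at 10^-4 to 10^-8 M for 24 h at 37 °C. MTT from 5 mg/mL stock added for 4 h at 37 °C in dark. Formazan dissolved in DMSO and read at 570 nm. % toxicity calculated relative to medium-only control wells. Three experiments, each in triplicate.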

HEK293 [3] = assay: Cytotoxicity against human HEK293 cells at 10^-8 M incubated for 24 hrs by MTT assay relative to control; type: cell-based; details: hek293, 24 h, 0.01 µM; in short: as §3
HEK293 [4] = assay: Cytotoxicity against human HEK293 cells at 100 uM incubated for 24 hrs by MTT assay relative to control; type: cell-based; details: hek293, 24 h; in short: as §3
HEK293 [5] = assay: Cytotoxicity against human HEK293 cells at 10^-5 M incubated for 24 hrs by MTT assay relative to control; type: cell-based; details: hek293, 24 h, 10 µM; in short: as §3
HEK293 [6] = assay: Cytotoxicity against human HEK293 cells at 10^-7 M incubated for 24 hrs by MTT assay relative to control; type: cell-based; details: hek293, 24 h, 0.1 µM; in short: as §3
HEK293 [7] = assay: Cytotoxicity against human HEK293 cells at 10^-4 M incubated for 24 hrs by MTT assay relative to control; type: cell-based; details: hek293, 24 h, 100 µM; in short: as §3

## CC/C(=C(\c1ccccc1)c1ccc(OCCN(C)C)cc1)c1ccccc1 [TAMOXIFEN]
SF-268
  inhibition of growth at 10 µM: 43.3%
SK-MEL-2
  inhibition of growth at 10 µM: 31.5%
UACC-257
  inhibition of growth at 10 µM: -64.3%
HCC 2998
  inhibition of growth at 10 µM: 83.7%
NCI-H460
  inhibition of growth at 10 µM: 97.6%
HOP-92
  growth inhibition (GI): inactive
HCT-15
  inhibition of growth at 10 µM: 92.4%
MCF7
  inhibition of growth at 10 µM: -10.3%
Hs-578T
  inhibition of growth at 10 µM: 39.5%
MDA-MB-435
  inhibition of growth at 10 µM: 62.2%
HCT-116; read-out: GI
  inhibition of growth at 10 µM: 73.8%
ACHN
  inhibition of growth at 10 µM: 39.4%
HT-29
  inhibition of growth at 10 µM: -11.2%
[1]
  GI50: 4.04 µM
  TGI: 10.6 µM
  CC50: 44.1 µM
LOX IMVI
  inhibition of growth at 10 µM: -43.9%
NCI-H226
  inhibition of growth at 10 µM: 7.5%
OVCAR-4
  inhibition of growth at 10 µM: 53.7%
NCI-H322M
  inhibition of growth at 10 µM: 34%
RPMI-8226
  inhibition of growth at 10 µM: -28.3%
SNB-19
  inhibition of growth at 10 µM: 47.4%

## C/C(=C(/c1ccccc1)c1ccc(OCC(O)CNCCN2CCOCC2)cc1)c1ccccc1 (centres undefined)
HEK293 [2]
  Activity: 7.04%
HEK293 [3]
  Activity: 4.74%
SK-MEL-2
  inhibition of growth at 10 µM: 5.09%
UACC-257
  inhibition of growth at 10 µM: -27.5%
HCC 2998
  inhibition of growth at 10 µM: -59.6%
HEK293 [4]
  Activity: 20%
NCI-H460
  inhibition of growth at 10 µM: 82.4%
HEK293 [5]
  Activity: 13.73%
HOP-92; read-out: GI
  inhibition of growth at 10 µM: 40.9%
HCT-15
  inhibition of growth at 10 µM: 95.5%
MCF7
  inhibition of growth at 10 µM: 55.4%
Hs-578T
  inhibition of growth at 10 µM: 29.5%
MDA-MB-435
  inhibition of growth at 10 µM: -63.8%
HCT-116
  growth inhibition (GI): inactive
ACHN
  inhibition of growth at 10 µM: 18.6%
HT-29
  inhibition of growth at 10 µM: 96.8%
HEK293 [6]
  Activity: 5.43%
[1]
  GI50: 2.81 µM
  TGI: 9.9 µM
  CC50: 25.2 µM
LOX IMVI
  inhibition of growth at 10 µM: 81.3%
NCI-H226
  inhibition of growth at 10 µM: 3.88%
OVCAR-4
  inhibition of growth at 10 µM: 29.8%
HEK293 [7]
  Activity: 15.82%
NCI-H322M
  inhibition of growth at 10 µM: 27.3%
RPMI-8226
  inhibition of growth at 10 µM: 79.8%
SNB-19
  inhibition of growth at 10 µM: 8.8%

From ChEMBL document CHEMBL4706563, “Triphenylethylene analogues: Design, synthesis and evaluation of antitumor activity and topoisomerase inhibitors” (Eur J Med Chem, 2020)
